# Shown are actives, neighbours in structure and some others; about 2.9% of the full set was active somewhere.
# TCR CD3 inh – inhibitors of human TCR-CD3 interaction, primary screen, biochemical, fluorescence, TAMRA-labeled TCR probe | 360,000 tested, 0.37% active | inhibition, % at 9.4 µM | T-cell receptor (TCR); in the data active = inhibition above about 19%;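 note: recombinant mutant TCR 2C K166C tagged with TAMRA read by polarization; 0% = receptor in buffer alone and 100% = receptor with positive control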
# ATG4B inhibitor – ATG4B protease inhibitors, primary screen, biochemical, fluorescence, uHTS; 340,000 tested, 0.51% active; inhibition, % at 8.33 µM; Cysteine protease ATG4B (Homo sapiens), Q9Y4P1; ATG4B cleavage of LC3-PLA2, NBD-HPC fluorescence, 1 h; in the data active = inhibition above about 40%
# mABHD4 FP – ABHD4 inhibitors, primary screen, biochemical, fluorescence polarization, mouse; (Lyso)-N-acylphosphatidylethanolamine lipase (Mus musculus), Q8VD66; purified mABHD4, FP-Rh probe fluorescence polarization; inhibition, % at 8.92 µM; 370,000 tested, 0.54% active;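 active = inhibition exceeding the mean over every tested compound plus 3 SD, cut at about 30% in these data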;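 note: 0% = plate median of compound wells and 100% = S159A mutant with DMSO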
# Target sequence (Q8VD66 whole entry, looked up): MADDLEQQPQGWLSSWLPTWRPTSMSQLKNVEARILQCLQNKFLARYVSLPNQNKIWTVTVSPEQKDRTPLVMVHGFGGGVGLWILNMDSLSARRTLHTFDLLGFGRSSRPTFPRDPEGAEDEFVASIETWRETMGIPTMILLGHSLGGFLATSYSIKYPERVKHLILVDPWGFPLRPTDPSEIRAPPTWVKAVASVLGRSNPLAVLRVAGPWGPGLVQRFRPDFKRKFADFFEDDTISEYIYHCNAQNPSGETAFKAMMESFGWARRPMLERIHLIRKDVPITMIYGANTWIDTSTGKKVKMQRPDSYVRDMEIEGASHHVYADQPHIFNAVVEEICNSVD
#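 Doses – 8.92 µM, single dose · Material – wild-type mouse ABHD4 protein · Replication – single well per compound (singlicate) · Measure – percent inhibition of probe binding, normalized to plate controls · Schedule – 45 min compound pre-incubation plus 60 min probe step, 25 °C · Detection – fluorescence polarization with parallel and perpendicular emission, 525/598 nm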
# SIAE primary – human SIAE inhibitors, primary screen, biochemical, fluorescence polarization, FP-Rh probe, 1536-well HTS; SIAE FP-Rh probe binding; inhibition, % at 9.66 µM; Sialate O-acetylesterase (Homo sapiens), Q9HAT2; 370,000 tested, 0.69% active; AID 1053197, 2014;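 active = inhibition above a cutoff: mean of compounds within the control limits plus 3 SD of those, cut at about 17% in these data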;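 note: 0% = plate median of compound wells and 100% = probe without SIAE protein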
# PRMT1 FP inh – PRMT1 methyltransferase inhibitors, primary screen, biochemical, fluorescence polarization; Protein arginine N-methyltransferase 1 (Homo sapiens), Q99873; recombinant PRMT1, activity-based probe fluorescence polarization; inhibition, % at 2.79 µM; 370,000 tested, 1.3% active; AID 652257, 2013;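 active = inhibition above about 21% made by adding two undisclosed values, limit read from the data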
# HTRA1 inhibitor – HTRA1 serine protease inhibitors, primary screen, biochemical, fluorescence polarization, HTS | Q92743 | recombinant HTRA1, FP-rhodamine activity-based probe | inhibition, % at 5.96 µM | 340,000 tested, 0.5% active | AID 504803, 2011; in the data active = inhibition above about 36%;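 note: 0% = enzyme with DMSO and 100% = wells lacking enzyme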
# ATG4B confirm – ATG4B protease inhibitors, retest, confirmation, biochemical, fluorescence, single concentration | shares compounds with ATG4B inhibitor | ATG4B protease fluorescent substrate cleavage assay | inhibition, % at 8.33 µM | 320 tested, 92% active | AID 504757, 2011; in the data active = inhibition above about 39%
# PLA2 counter – PLA2 enzyme inhibition, counter-screen for ATG4B inhibitor project, biochemical, single concentration, uHTS hits; 1,600 tested, 66% active; AID 588402, 2011; inhibition, % at 8.33 µM; shares compounds with ATG4B inhibitor; purified PLA2, NBD-C6-HPC fluorescence, 45 min; in the data active = inhibition above about 50%
# Target sequence (P04054 whole entry, looked up): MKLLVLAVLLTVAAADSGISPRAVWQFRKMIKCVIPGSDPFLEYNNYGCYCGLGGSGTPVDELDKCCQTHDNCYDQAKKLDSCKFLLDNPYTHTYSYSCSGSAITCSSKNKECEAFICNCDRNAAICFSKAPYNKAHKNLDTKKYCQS
# * = called active by the depositor; . = no result given.
SMILES,TCR CD3 inh,ATG4B inhibitor,mABHD4 FP,SIAE primary,PRMT1 FP inh,HTRA1 inhibitor,PLA2 counter,others
C=CCNCc1ccc(OC)cc1OC,.,.,1,1,2,.,.,
Cc1ccc(N2C(=O)CN(Cc3ccccc3)C2=S)cc1C,-1,75*,-10,-58,1,-9,79*,
CN=C1SC(CC(=O)NCCc2ccc(OC)c(OC)c2)C(=O)N1C (centres undefined),-8,1,-2,-2,20,4,.,
Cc1nc(S/C(=C\c2ccc(OCc3ccccc3Cl)cc2)C(=O)O)n[nH]1,3,94*,0,-2,-1,-3,83*,
Cc1ccc(C(=O)Nc2ncc(Cc3ccccc3)s2)o1,0,43*,-13,-3,9,-30,64*,
O=C(CCCn1c(=S)[nH]c2cc3c(cc2c1=O)OCO3)N1CCc2ccccc2C1,-3,60*,5,1,-2,-6,63*,
O=C(CNCCc1ccc(Cl)cc1Cl)NCc1ccco1,-1,41*,-1,-3,-5,3,45,ATG4B confirm=66*
Cc1ccc(-n2c(SCC(=O)Nc3cccc4ccccc34)nnc2-c2ccccc2)cc1,.,.,1,2,0,.,.,
CC(C)C[C@H]1COc2cccc(F)c2S(=O)(=O)N1Cc1cn(Cc2ccc(F)cc2)nn1,.,.,-13,-4,1,.,.,
O=C1CN(c2nc(-c3cccs3)nc3sc4c(c23)CCCC4)CCN1,-1,76*,-19,-3,-1,-39,87*,
C=CC[C@@H]1NN2C(=O)[C@@H](CCCC)[C@@H]3c4ccccc4C=NN3[C@@H]2c2ccccc21,.,.,0,-3,-3,.,.,
O=C(Nc1ccc(F)cc1)OCc1cn(Cc2ccccc2F)nn1,.,.,1,-3,-3,.,.,
Cc1ccc(-c2[nH]ncc2/C=N/n2c(COc3ccccc3)nc3ccccc3c2=O)cc1,3,-9,-10,-17,2,-38,.,
O=C(NN=C1CCCCCC1)c1cn(-c2ccccc2)nc1-c1ccccc1,-3,43*,-27,-14,4,-10,3,ATG4B confirm=62*
CC1CC(C)CN(C(=O)c2ccc(C(=O)c3ccccc3)cc2)C1 (centres undefined),8,42*,4,4,1,-4,44,ATG4B confirm=66*
O=C(O)COc1ccc(-c2nc(-c3ccccc3)c(-c3ccccc3)[nH]2)cc1,0,48*,-6,8,-2,-3,59*,
COc1ccc(C(=O)N2CCCC(Nc3ccc(C(C)C)cc3)C2)c(OC)n1 (centres undefined),-9,76*,4,1,0,1,78*,
Cc1ccc(F)cc1CNC(=O)c1cc(COc2ccc3ncccc3c2)on1,1,61*,-12,7,-2,.,68*,
CCc1c(Cc2ccccc2)ncn1CCc1ccccc1OC,6,.,0,0,1,.,.,
COc1ccc(NC2=Nc3cccc4cccc2c34)cc1OC,-9,-16,6,6,1,-7,.,
Cc1cccc(CSc2nnc(-c3cccs3)n2Cc2ccco2)c1,-5,68*,-2,-4,2,-17,67*,
Cc1nc2ccccc2n1CCC(=O)O,-2,3,6,-5,0,0,.,
Cc1ccc(CNC(=O)c2ccc(S(=O)(=O)N3CCCCCC3)cc2)cc1,-2,.,2,-1,2,1,.,
Cc1ccc(S(=O)(=O)Oc2ccc(/C=C3/C(=N)N4C(=NC3=O)SN=C4S(C)(=O)=O)cc2)cc1,0,54*,0,-19,-3,-15,67*,
Nc1nc2ncccc2cc1C(=O)c1c[nH]c2ccccc12,.,.,0,-2,-5,.,.,
SMILES,TCR CD3 inh,ATG4B inhibitor,mABHD4 FP,SIAE primary,PRMT1 FP inh,HTRA1 inhibitor,PLA2 counter,others
Cc1c(Cl)c([N+](=O)[O-])nn1CCCC(=O)Nc1ccc(Cl)cc1Cl,-1,67*,-4,1,3,-5,54*,
Oc1c(Br)cc(Br)cc1/C=N/n1c(-c2ccccc2)n[nH]c1=S,12,42*,17,5,9,5,9,ATG4B confirm=45*
Cc1ccc(-n2nnnc2SCC(=O)Nc2ccccc2-c2ccccc2)cc1C,2,52*,-10,-1,-4,-47,48,
COC(=O)[C@H](C(C)C)N(CCCc1cn(CC2CCCCC2)nn1)S(=O)(=O)c1ccccc1Br,.,.,2,-6,3,.,.,
CC(C)c1ccc(Oc2cccc3c2S(=O)(=O)N([C@H](C)c2ccccc2)C[C@@H](COCc2ccccc2)O3)cc1,5,.,0,1,-1,.,.,
Nc1c(Cl)ncnc1N/N=C/c1cccnc1,5,-10,3,2,-1,9,.,
Cc1ccc(C)c(C(C)NC(=S)NCc2ccc(F)cc2)c1 (centres undefined),-8,49*,-14,4,2,-15,50*,
O=C(CN1C(=O)COc2ccccc21)NCCCN1CCc2ccccc2C1,1,76*,-10,0,-1,5,-12,
Cc1cccc(Nc2nc(-c3ccc(F)c(C)c3)cs2)n1,0,-3,15,-2,1,-2,.,
COc1ccc(-c2cc(C(F)(F)F)nc(SCc3cccc(C(=O)O)c3)n2)cc1,3,44*,-1,-6,0,-31,56*,
CC(C)(C)c1[nH]nc2c1C(c1ccc(OC(=O)c3ccco3)cc1)C(C#N)=C(N)O2 (centres undefined),2,83*,-8,-28,-4,-8,86*,
COC1=CC(=O)c2nc(Cl)ccc2C1=O,2,.,15,5,3,.,.,
COc1cc(OC)c(NC(=O)c2cc(S(=O)(=O)N3CCOCC3)cn2C)cc1Cl,11,-10,-4,3,-2,-6,.,
O=C(OCC#CCSc1nnc(-c2cccc3ncccc23)o1)c1ccc(F)cc1,.,.,-1,-2,3,.,.,
O=C(Nc1cccc([N+](=O)[O-])c1)NC1CCCCN(Cc2cccc(Cl)c2)C1=O (centres undefined),.,.,3,-3,3,.,.,
O=C(N/N=C/c1ccc(Cl)cc1Cl)c1cccc(N2CCCC2=O)c1,2,-1,-4,-8,-5,-1,.,

# Screening data deposited in PubChem by several laboratories.
